Measurements: ChEMBL document CHEMBL1122187, “Synthesis and antiviral activity of certain carbamoylpyrrolopyrimidine and pyrazolopyrimidine nucleosides” (1982)

Tests used:
[1] = test system: Vero; experiment: In vitro antiviral activity against herpes simplex type 1 (HSV-1) virus was determined in african green monkey kidney (vero,V) expressed as virus rating. Toxic level(>1000 ug/mL); assay type: functional, Chlorocebus sabaeus
Summary of the method: (§1)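 Cell monolayers (18 h) infected with 320 TCID50 of virus. Compound was added within 15–30 min at half-log dilutions from 1000 to 1 μg/mL. After 72 h at 37 °C in 5% CO2, CPE was scored 0–4 by microscopy. VR = sum of (virus control − treated) scores, halved at partially toxic levels, divided by 10 × test cups per drug level.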

[2] = test system: HEp-2; experiment: In vitro antiviral activity against vaccinia(VV) virus was determined in human laryngeal epithelioma (HEp-2,H)expressed as virus rating. Toxic level(100 ug/mL); assay type: functional; summary of the method: as §1
[3] = test system: HEp-2; experiment: In vitro antiviral activity against parainfluenza type 3 (para3) virus was determined in human laryngeal epithelioma (HEp-2,H)expressed as virus rating. Toxic level(100 ug/mL); assay type: functional; summary of the method: as §1
[4] = test system: HEp-2; experiment: In vitro antiviral activity against herpes simplex type 1 (HSV-1) virus was determined in human laryngeal epithelioma (HEp-2,H)expressed as virus rating. Toxic level(100 ug/mL); assay type: functional; summary of the method: as §1
[5] = test system: Vero; experiment: In vitro antiviral activity against parainfluenza type 3(para 3) virus was determined in african green monkey kidney (vero,V) expressed as virus rating. Toxic level(>1000 ug/mL); assay type: functional, Chlorocebus sabaeus; summary of the method: as §1
[6] = test system: Vero; experiment: In vitro antiviral activity against vaccinia(VV) virus was determined in african green monkey kidney (vero,V) expressed as virus rating. Toxic level(>1000 ug/mL); assay type: functional, Chlorocebus sabaeus; summary of the method: as §1
[7] = test system: Vero; experiment: In vitro antiviral activity against vaccinia(VV) virus was determined in african green monkey kidney (vero,V) expressed as virus rating.; assay type: functional, Chlorocebus sabaeus; summary of the method: as §1
[8] = test system: Vero; experiment: Percentage plaque reduction was determined against rift valley fever(RVF) virus in african green monkey kidney (vero,V) at a conc of 25-100 ug/mL; assay type: functional, Chlorocebus sabaeus
[9] = test system: Vero; experiment: Percentage plaque reduction was determined against yellow fever(YF) virus in african green monkey kidney (vero,V); 61-90; assay type: functional, Chlorocebus sabaeus
[10] = test system: Vero; experiment: Percentage plaque reduction was determined against rift valley fever(RVF) virus in african green monkey kidney (vero,V) at a conc of <25 ug/mL; assay type: functional, Chlorocebus sabaeus
[11] = test system: Vero; experiment: Percentage plaque reduction was determined against venezuelan equine encephalitis (VEE) virus in african green monkey kidney (vero,V) at a conc of <25 ug/mL; assay type: functional, Chlorocebus sabaeus
[12] = test system: Vero; experiment: Percentage plaque reduction was determined against venezuelan equine encephalitis (VEE) virus in african green monkey kidney (vero,V) at a conc of 100-250 ug/mL; assay type: functional, Chlorocebus sabaeus
[13] = test system: Vero; experiment: Percentage plaque reduction was determined against Sandfly fever (SF) virus in african green monkey kidney (vero,V) at a conc of <25 ug/mL; assay type: functional, Chlorocebus sabaeus
[14] = test system: Vero; experiment: Percentage plaque reduction was determined against rift valley fever(RVF) virus in african green monkey kidney (vero,V) at a conc of 250-500 ug/mL; assay type: functional, Chlorocebus sabaeus
[15] = test system: Vero; experiment: Percentage plaque reduction was determined against venezuelan equine encephalitis (VEE) virus in african green monkey kidney (vero,V) at a conc of 25-100 ug/mL; assay type: functional, Chlorocebus sabaeus
[16] = test system: Vero; experiment: Percentage plaque reduction was determined against Sandfly fever (SF) virus in african green monkey kidney (vero,V) at a conc of 100-250 ug/mL; assay type: functional, Chlorocebus sabaeus
[17] = test system: Vero; experiment: Percentage plaque reduction was determined against Sandfly fever (SF) virus in african green monkey kidney (vero,V) at a conc of 250-500 ug/mL; assay type: functional, Chlorocebus sabaeus
[18] = test system: Vero; experiment: Percentage plaque reduction was determined against venezuelan equine encephalitis (VEE) virus in african green monkey kidney (vero,V) at a conc of 250-500 ug/mL; assay type: functional, Chlorocebus sabaeus
[19] = test system: Vero; experiment: Percentage plaque reduction was determined against rift valley fever(RVF) virus in african green monkey kidney (vero,V) at a conc of 100-250 ug/mL; assay type: functional, Chlorocebus sabaeus
[20] = test system: Vero; experiment: Percentage plaque reduction was determined against pichinde(PICH) virus in african green monkey kidney (vero,V); assay type: functional, Chlorocebus sabaeus
Summary of the method: (§2)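 Infected Vero 24-well monolayers: virus adsorbed 1 h at 37 °C, then overlaid with agar holding dilutions of compound and incubated again at 37 °C with CO₂. Plaques were stained with crystal violet and counted. Inhibition was scored as % plaque reduction bands (10-30%, 31-60%, 61-90%), each tied to a drug concentration range.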

[21] = test system: Vero; experiment: In vitro antiviral activity against parainfluenza type 3(para 3) virus was determined in african green monkey kidney (vero,V) expressed as virus rating.; assay type: functional, Chlorocebus sabaeus; summary of the method: as §1
[22] = test system: Vero; experiment: Percentage plaque reduction was determined against Sandfly fever (SF) virus in african green monkey kidney (vero,V) at a conc of 25-100 ug/mL; assay type: functional, Chlorocebus sabaeus
[23] = test system: Vero; experiment: In vitro antiviral activity against herpes simplex type 1 (HSV-1) virus was determined in african green monkey kidney (vero,V) expressed as virus rating.; assay type: functional, Chlorocebus sabaeus; summary of the method: as §1
[24] = test system: Vero; experiment: Percentage plaque reduction was determined against Sandfly fever (SF) virus in african green monkey kidney (vero,V) at a conc of 25-100 ug/mL. Toxic level(10 ug/mL); assay type: functional, Chlorocebus sabaeus
[25] = test system: Vero; experiment: Percentage plaque reduction was determined against venezuelan equine encephalitis (VEE) virus in african green monkey kidney (vero,V) at a conc of 100-250 ug/mL. Toxic level(10 ug/mL); assay type: functional, Chlorocebus sabaeus
[26] = test system: Vero; experiment: Percentage plaque reduction was determined against pichinde(PICH) virus in african green monkey kidney (vero,V).Toxic level(10 ug/mL); assay type: functional, Chlorocebus sabaeus; summary of the method: as §2
[27] = test system: Vero; experiment: Percentage plaque reduction was determined against rift valley fever(RVF) virus in african green monkey kidney (vero,V) at a conc of <25 ug/mL. Toxic level(10 ug/mL); assay type: functional, Chlorocebus sabaeus
[28] = test system: Vero; experiment: Percentage plaque reduction was determined against Sandfly fever (SF) virus in african green monkey kidney (vero,V) at a conc of 250-500 ug/mL. Toxic level(10 ug/mL); assay type: functional, Chlorocebus sabaeus
[29] = test system: Vero; experiment: Percentage plaque reduction was determined against rift valley fever(RVF) virus in african green monkey kidney (vero,V) at a conc of 100-250 ug/mL. Toxic level(10 ug/mL); assay type: functional, Chlorocebus sabaeus
[30] = test system: Vero; experiment: Percentage plaque reduction was determined against venezuelan equine encephalitis (VEE) virus in african green monkey kidney (vero,V) at a conc of 25-100 ug/mL. Toxic level(10 ug/mL); assay type: functional, Chlorocebus sabaeus
[31] = test system: Vero; experiment: Percentage plaque reduction was determined against Sandfly fever (SF) virus in african green monkey kidney (vero,V) at a conc of <25 ug/mL. Toxic level(10 ug/mL); assay type: functional, Chlorocebus sabaeus; summary of the method: as §2
[32] = test system: Vero; experiment: Percentage plaque reduction was determined against venezuelan equine encephalitis (VEE) virus in african green monkey kidney (vero,V) at a conc of 250-500 ug/mL. Toxic level(10 ug/mL); assay type: functional, Chlorocebus sabaeus
[33] = test system: Vero; experiment: Percentage plaque reduction was determined against Sandfly fever (SF) virus in african green monkey kidney (vero,V) at a conc of 100-250 ug/mL. Toxic level(10 ug/mL); assay type: functional, Chlorocebus sabaeus
[34] = test system: Vero; experiment: Percentage plaque reduction was determined against yellow fever (YF) virus in african green monkey kidney (vero,V).Toxic level(10 ug/mL); assay type: functional, Chlorocebus sabaeus
[35] = test system: Vero; experiment: In vitro antiviral activity against herpes simplex type 1 (HSV-1) virus was determined in african green monkey kidney (vero,V) expressed as virus rating. Toxic level(10 ug/mL); assay type: functional, Chlorocebus sabaeus; summary of the method: as §1
[36] = test system: Vero; experiment: Percentage plaque reduction was determined against rift valley fever(RVF) virus in african green monkey kidney (vero,V) at a conc of 250-500 ug/mL. Toxic level(10 ug/mL); assay type: functional, Chlorocebus sabaeus
[37] = test system: Vero; experiment: Percentage plaque reduction was determined against rift valley fever(RVF) virus in african green monkey kidney (vero,V) at a conc of 25-100 ug/mL. Toxic level(10 ug/mL); assay type: functional, Chlorocebus sabaeus
[38] = test system: Vero; experiment: In vitro antiviral activity against herpes simplex type 1 (HSV-1) virus was determined in african green monkey kidney (vero,V) expressed as virus rating. Toxic level(100 ug/mL); assay type: functional, Chlorocebus sabaeus; summary of the method: as §1
[39] = test system: Vero; experiment: In vitro antiviral activity against vaccinia(VV) virus was determined in african green monkey kidney (vero,V) expressed as virus rating. Toxic level(100 ug/mL); assay type: functional, Chlorocebus sabaeus; summary of the method: as §1
[40] = test system: Vero; experiment: In vitro antiviral activity against parainfluenza type 3(para 3) virus was determined in african green monkey kidney (vero,V) expressed as virus rating. Toxic level(100 ug/mL); assay type: functional, Chlorocebus sabaeus; summary of the method: as §1
[41] = test system: HEp-2; experiment: In vitro antiviral activity against parainfluenza type 3(para 3) virus was determined in human laryngeal epithelioma (HEp-2,H)expressed as virus rating. Toxic level(100 ug/mL); assay type: functional; summary of the method: as §1

CSc1ncnc2c1ccn2[C@@H]1O[C@H](CO)[C@@H](O)[C@H]1O
Virus rating [1]: 0.5
Virus rating [2]: 1.4
Virus rating [3]: 1.5
Virus rating [4]: 1.3
Virus rating [5]: 0.9
Virus rating [6]: 1

CSc1ncnc2c([C@@H]3O[C@H](COC(C)=O)[C@@H](OC(C)=O)[C@H]3OC(C)=O)n[nH]c12
Virus rating [7]: 1.2
Plaque reduction [8]: 0%
Plaque reduction [9]: 61%
Plaque reduction [10]: 0%
Plaque reduction [11]: 0%
Plaque reduction [12]: 0%
Plaque reduction [13]: 0%
Plaque reduction [14]: 0%
Plaque reduction [15]: 0%
Plaque reduction [16]: 0%
Plaque reduction [17]: 0%
Plaque reduction [18]: 0%
Plaque reduction [19]: 0%
Plaque reduction [20]: 0%
Virus rating [21]: 1
Plaque reduction [22]: 0%
Virus rating [23]: 0.6

O=C1N=CN=C2C([C@@H]3O[C@H](CO)[C@@H](O)[C@H]3O)=NNC12 (some centres undefined)
Plaque reduction [24]: 0%
Plaque reduction [11]: 0%
Plaque reduction [25]: 0%
Plaque reduction [26]: >90%
Plaque reduction [27]: 0%
Plaque reduction [28]: 0%
Plaque reduction [29]: 0%
Plaque reduction [30]: 0%
Plaque reduction [31]: 0%
Plaque reduction [32]: 0%
Plaque reduction [33]: 0%
Plaque reduction [34]: 0%
Virus rating [35]: 0.1
Plaque reduction [36]: 0%
Plaque reduction [37]: 0%

NC(=O)c1ncnc2c([C@@H]3O[C@H](CO)[C@@H](O)[C@H]3O)n[nH]c12
Virus rating [38]: 0
Virus rating [2]: 0.8
Virus rating [39]: 0.6
Virus rating [40]: 0
Virus rating [4]: 0
Virus rating [41]: 0.4
